# XBP1 UPR activ – adaptive UPR (XBP1) activation. CHO-XBP1 luciferase reporter, IRE1-XBP1 UPR activation, luminescence; percent of tunicamycin response, DMSO as zero. hit rate 0.33% among 330,000. activation, % at 20 µM;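 active = versus positive control, 20 µM dose yields 30% or more activation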;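 also: 100% = tunicamycin at 10 µg/mL and 0% = DMSO only wells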
#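 Material: CHO cell line with stable XBP1 luciferase reporter; schedule: 16-18 h cell attachment at 37 °C, then 6 h compound exposure; signal: glow luminescence from Steady-Glo reagent; medium: serum-containing F12 medium, 10% FBS; benchmarks: tunicamycin 10 µg/mL and vehicle-only wells; read-out: percent activation relative to tunicamycin reference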
# CHOP inh – CHOP inhibition in unfolded protein response | CHO-K1 CHOP-promoter luciferase, tunicamycin-induced, 15-18 h | inhibition, % at 10 µM | hit rate 3.8% among 220,000;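 active = compounds that reduced the stress-induced luciferase reporter signal by more than about 70% of percent inhibition, limit read from the data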;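 also: 0% = tunicamycin plus vehicle and 100% = wells without tunicamycin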
# Bfl-1 A1 inh – inhibitors of the anti-apoptotic protein A1, read as caspase activation. MEF A1-2A-BIM cells, Caspase-Glo 3/7 luminescence, 3 h; percent of clofoctol response, vehicle zero. caspase activation, % (test concentration not listed). hit rate 0.066% among 330,000. AID 2462;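 active = over half of replicate activation scores above 10%, or exactly half above 10 with the replicate mean above 10; inconclusive = replicate mean below 10 yet half the replicates above 10; inactive = over half of replicates below 10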
# UPR CHOP act – apoptotic UPR (CHOP) activation; CHO-CHOP luciferase reporter, luminescence; percent of tunicamycin response over DMSO baseline; activation, % at 10 µM; hit rate 0.34% among 330,000;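 active = at 10 µM dose, activation of 40% or more, normalized to positive control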;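 also: 100% = tunicamycin at 10 µg/mL and 0% = DMSO alone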
#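 Assay system: CHO-CHOP cells, stable luciferase reporter of PERK-eIF2a-CHOP signalling / Buffer or medium: F12 plus 10% serum / Compound dosing: one dose, 10 µM in 0.5% DMSO / Times: 6 h compound treatment, 37 °C / Technique: luciferase luminescence / Read-out: % reporter activation, DMSO baseline versus tunicamycin full activation / Benchmarks: tunicamycin and DMSO controls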
# CHOP confirm – confirmation of CHOP induction inhibitors | shares compounds with CHOP inh | CHO-CHOP promoter luciferase reporter, tunicamycin-induced, luminescence | inhibition, % at 10 µM | hit rate 45% among 2,100 | AID 504437;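 active = mean of three repeat readings of reporter signal inhibition above a set limit, cut at about 70% in these data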;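 also: 0% = tunicamycin plus vehicle and 100% = wells lacking tunicamycin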
# * = called active by the depositor; ? = inconclusive; nt = no result given. The full list was thinned out, with hits kept by preference.
SMILES,XBP1 UPR activ,CHOP inh,Bfl-1 A1 inh,UPR CHOP act,CHOP confirm
COc1cccc(CNC(=O)COC(=O)c2cccc(S(=O)(=O)N3CCCC3)c2)c1,1,nt,nt,1,nt
CN[C@@H]1[C@H](O)[C@H](NC)[C@H]2O[C@@]3(O)C(=O)C[C@@H](C)O[C@H]3O[C@@H]2[C@H]1O,-8,nt,1,-1,nt
CCCOc1ccccc1C1CC(=O)NC(C)=C1C(=O)OCC(C)C (configuration not stated),1,99*,0,2,116*
COc1ccc2nc3sc(C(=O)NCc4cccs4)c(N)c3cc2c1,-2,102*,-6,0,9
CCc1c(C)sc(NC(=S)NC(C)C2CCCO2)c1C(=O)OC (configuration not stated),-1,2,0,0,nt
COc1ccc(NC(=O)c2cc3n(n2)C(C(F)(F)F)CC(c2ccc4c(c2)OCO4)N3)cc1OC (configuration not stated),-3,62,0,0,nt
Cc1ccc(-c2cc(-c3ccc(F)cc3)c(C#N)c(N)n2)o1,0,-22,0,0,nt
COc1ccc(OC)c(NC(=O)c2cc(-c3cc(Cl)ccc3O)n[nH]2)c1,13,103*,1,4,35
CCOc1cccc2cc(-c3nnc(NCc4ccco4)s3)c(=O)oc12,3,97*,0,6,20
CC(=O)Nc1ccc(N2CCCCC2)c(C(=O)Nc2cccc(C)c2)c1,2,31,1,2,nt
CCOC(=O)c1c(NC(=O)C2=C(C)NC(=S)NC2c2ccc(CC)cc2)sc(C)c1C (configuration not stated),3,97*,1,0,57
COc1cccc(N=Nc2c(N)[nH]n3c(=O)cc(-c4ccccc4)nc23)c1,-1,67,0,9,nt
Cc1ccc(-c2cn(CCN)c(-c3ccc(Cl)nc3)n2)cc1,-2,nt,-1,0,nt
C/C(=N\N=C1\NC(=O)C(CC(=O)Nc2ccc(C)c(Cl)c2)S1)C(C)(C)C (configuration not stated),-1,106*,-1,-2,107*
CCOC(=O)Cc1nnc2c(Nc3ccc(Cl)cc3)nc3nonc3n12,0,105*,0,1,61
OC(c1cccc(OCc2ccccc2)c1)c1nnc(-c2ccccc2)o1 (configuration not stated),1,111*,0,2,106*
CCCCc1ccc(NC(=S)Nc2cccnc2)cc1,-1,38,3,7,nt
CCOC(=O)c1c(C)[nH]c(O)c1C=Nc1ccc(Cl)cc1,0,103*,1,3,110*
O/N=C/c1cc(Cl)ccc1OCc1cccc2ccccc12,4,113*,-1,3,31
COc1ccc(CNC(=O)c2csc(Cc3ccccc3)n2)cc1,1,27,0,0,nt
COc1ccc(S(=O)(=O)Nc2ccc(CC#N)cc2)cc1,0,2,-1,1,nt
CC(C)c1ccc(NC(=O)CSc2nc(-c3ccccc3F)nc3nc[nH]c23)cc1,6,100*,0,0,94*
COc1ccc(/C=C2/SC(=O)N(CC(=O)NCCC(C)C)C2=O)cc1OC,3,100*,-1,1,-34
CCc1ccc(-c2nc(CSCC(=O)NCc3ccco3)c(C)o2)cc1,nt,102*,nt,nt,135*
Cc1nc2cc(-c3cccc(F)c3)nn2c(C)c1CCC(=O)N1CCN(c2ccccn2)CC1,-1,43,-1,-3,nt
SMILES,XBP1 UPR activ,CHOP inh,Bfl-1 A1 inh,UPR CHOP act,CHOP confirm
Cc1cc(C(C)(C)C)oc1C(=O)N1CCN(C(=O)c2oc(C(C)(C)C)cc2C)CC1,nt,105*,nt,nt,115*
Clc1ccccc1CN(Cc1ccccc1)c1ncnc2nc[nH]c12,-1,107*,3,0,39
CCOc1ccc(CCNc2ccc3nnc(-c4ccccc4)n3n2)cc1OCC,-4,97*,-1,1,64
CCOC(=O)Cc1csc(NC(=O)Cc2ccc(Cl)cc2)n1,2,6,0,0,nt
COc1ccc(CNC(=O)C(c2ccncc2)N(C(=O)Cc2cccs2)c2ccccc2)cc1 (configuration not stated),nt,9,nt,nt,nt
Cc1n[nH]c(C)c1S(=O)(=O)N(CC(=O)N1CCc2ccccc21)c1ccc(C(C)C)cc1,-2,96*,0,2,36
Cc1ccc(OCc2nc(-c3ccc(Cl)cc3)n[nH]2)cc1,2,100*,1,3,34
CCN(C(=O)COC(=O)c1ccccc1Cc1ccccc1)C1CCS(=O)(=O)C1 (configuration not stated),-1,nt,-1,1,nt
O=c1cc(-c2ccsc2)oc2ccc(-c3ccc4cc[nH]c4c3)cc12,4,nt,-1,6,nt
CCCCCn1c(N)c(-c2nc3ccccc3o2)c2c([N+](=O)[O-])nn(C)c(=O)c21,nt,13,0,nt,nt
Cc1c(C(=O)Nc2ccc3oc(-c4cccnc4)nc3c2)oc2ccccc12,9,100*,0,-1,-5
CC(=O)Nc1ccc(CNC(=O)C[N+]2(C)CCOCC2)cc1,5,30,1,1,nt
COc1ccccc1NS(=O)(=O)c1cc([N+](=O)[O-])ccc1N/N=C/c1c[nH]c2ccccc12,7,98*,-1,-1,52
O=C1C(Nc2ccccc2)=C/C(=N/S(=O)(=O)c2cccs2)c2ccccc21,nt,108*,-2,nt,112*
O=C(NNC(=O)c1cccc2ccccc12)c1ccc(-c2ccccc2)cc1,-4,98*,-4,1,82*
FC(F)(F)c1cccc(CN2CCC(c3cc(-c4cccs4)n[nH]3)CC2)c1,-2,104*,-1,1,94*
COc1ccc([C@H]2Oc3cc(O)cc(O)c3C(=O)C2[C@@H]2C(=O)c3c(O)cc(O)cc3O[C@@H]2c2ccc(OC)cc2)cc1 (some centres not stated),3,105*,0,2,111*
COC(=O)Cn1c(=NC(=O)c2nc3ccccc3s2)sc2cc(S(N)(=O)=O)ccc21,4,104*,0,2,-30
O=C(Cn1c(=O)c2cccn2c2ccccc21)NCCc1ccccc1,-4,nt,0,3,nt
C=CCn1c(SCC(=O)Nc2ccc(-c3nc4ccc(C)cc4s3)cc2)nnc1-c1ccccc1,nt,100*,-1,nt,70*
CCOC(=O)c1c(NC(=O)COc2cccc3c2CCN(Cc2ccc(F)cc2)C3=O)sc2c1CCC2,-1,15,-1,-2,nt
OCCNc1nc(-c2ccccc2)c2cc(Cl)ccc2n1,2,10,-1,1,nt
O=C(OCc1cc(Cl)cc2c1OCOC2)c1cccnc1Cl,2,nt,-1,2,nt
CCc1ccc(OCC(=O)NC(NC(=S)Nc2ccc(C)cc2C)C(Cl)(Cl)Cl)cc1 (configuration not stated),2,108*,0,3,113*
CCOC(=O)N1CCN(C(=O)CNC(=O)c2ccc(Cl)cc2Cl)CC1,-1,nt,0,0,nt
Cc1cc(C)c(NC(=O)CSc2nc3ccc(NC(=O)CSc4nnnn4-c4ccccc4)cc3s2)c(C)c1,5,98*,0,2,38
CC(C)(C)c1ccc(S(=O)(=O)NCC(=O)Nc2sc3c(c2C(N)=O)CCCC3)cc1,-1,107*,0,2,92*

# Screening data (PubChem)
